Results from ChEMBL document CHEMBL1134345, “Coumarin and chromen-4-one analogues as tautomerase inhibitors of macrophage migration inhibitory factor: discovery and X-ray crystallography” (J Med Chem, 2001).

What follows are compounds tested against T1, Macrophage migration inhibitory factor (Homo sapiens, UniProt P14174) (assay: Binding activity towards the active site of macrophage migration inhibitory factor (MIF)).
T1 sequence (P14174 whole entry): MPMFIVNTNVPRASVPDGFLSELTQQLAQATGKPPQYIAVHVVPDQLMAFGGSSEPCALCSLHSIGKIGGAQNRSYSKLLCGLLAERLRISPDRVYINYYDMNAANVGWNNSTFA

Kd	Compound
2500 µM	CCCCCCSC[C@H](NC(=O)CC[C@H](N)C(=O)O)C(=O)NCC(=O)O

Each compound was assayed against T1, Macrophage migration inhibitory factor (assay: Inhibitory activity against tautomerase macrophage migration inhibitory factor (MIF)).
How it was run: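 Recombinant human MIF at 4 ug/mL final, in sodium phosphate buffer pH 6.0. Inhibitors were added in DMSO (1% v/v final). The reaction was started with freshly made D-dopachrome (D-DOPA oxidized with periodate, 1:2) at 0.25–0.5 mM. The A475 decrease was followed for 10 min. Initial rates were corrected for the uncatalyzed rate without MIF. Ki came from three-dimensional nonlinear regression.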

Ki	IC50	Compound
4.3 µM		CC(=O)c1cc2ccc(O)cc2oc1=O
0.28 µM		O=c1oc2ccccc2cc1-c1csc(-c2cc3ccc(O)cc3oc2=O)n1
0.47 µM		O=c1oc2cc(O)ccc2cc1-c1ccccc1
	3300 µM	CCCCCCSC[C@H](NC(=O)CC[C@H](N)C(=O)O)C(=O)NCC(=O)O
2.6 µM		O=C(O)/C=C/c1ccc(O)cc1F
6.2 µM		CN(C)c1ccc(/C=C2\C(=O)Oc3ccccc3C2=O)cc1
5.8 µM		CCOC(=O)CC(=O)c1cc2ccc(O)cc2oc1=O
0.55 µM		NC(=S)c1cc2ccc(O)cc2oc1=O
	17.4 µM	CCCCCCS [HEXANETHIOL]
3.1 µM		Cc1csc(-c2cc3ccc(O)cc3oc2=O)n1
1.6 µM		O=C(COC(=O)c1cc2ccccc2oc1=O)c1ccccc1
1.5 µM		O=c1oc2cc(O)ccc2cc1-c1nc(-c2ccc3c(c2)OCO3)cs1
2.1 µM		Cc1nc(-c2cc3ccc(O)cc3oc2=O)cs1

Compound	Ki	IC50
N#Cc1cc2ccc(O)cc2oc1=O	2.9 µM	
